This passage reports Ratio and IC50 results from ChEMBL document CHEMBL1129653, “Synthesis and quantitative structure-activity relationship of a novel series of small conductance Ca(2+)-activated K+ channel blockers related to dequalinium” (J Med Chem, 1996).

A short description of assay [1]: Equieffective molar ratio of compound to inhibit hyperpolarization in cultured rat sympathetic neurons. Type of assay: functional, Sympathetic neuron. The procedure, abridged:
(§1)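 Rat sympathetic neurons dissociated, plated on laminin-coated dishes and cultured 3–10 days, then perfused with physiological salt solution (mM: NaCl 118, KCl 4.8, CaCl2 2.5). AHP inhibition taken as the peak difference between control and blocker records, as % of control AHP. Dequalinium reference run in each series. EMR is test-compound IC50 divided by dequalinium IC50 from the same experiment; IC50 by Hill fit, ≥3 cells.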

In assay [2] the target is T1, Small conductance calcium-activated potassium channel (Rattus norvegicus, UniProt P70604+P70606+P70605). Kind of assay: SKCa-blocking activity by its ability to inhibit after hyperpolarization (AHP) in cultured rat sympathetic neurons. Type of assay: functional, cell-based. The following applies: sympathetic neuron. The procedure, abridged:
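AHP block was the peak of the digitally subtracted control-minus-drug record, as % of control AHP at the same time point. IC50 came from a Hill equation fit over at least three cells. Test concentrations above 10–30 µM were generally avoided.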

Assay [3] has as its target T1, Small conductance calcium-activated potassium channel. Kind of assay: SKCa-blocking activity as inhibitino of after hyperpolarization (AHP) in cultured rat sympathetic neurons; No activity at maximal dose used. It counts as functional, cell-based. The following applies: sympathetic neuron. In a few lines:
(§2)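 Cultured rat sympathetic neurons (laminin-coated dishes, 3–10 days) were perfused with physiological salt solution (mM: NaCl 118, KCl 4.8, CaCl2 2.5). AHP block was the peak of the digitally subtracted control-minus-drug record, as % of control AHP at the same time point. IC50 came from a Hill equation fit over at least three cells. Test concentrations above 10–30 µM were generally avoided.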

Assay [4] can be described thus: Equieffective molar ratio of compound to inhibit hyperpolarization in cultured rat sympathetic neurons; No activity up to this concentration. Type of assay: functional, Sympathetic neuron. In a few lines:
as §1

Assay [5] has as its target T1, Small conductance calcium-activated potassium channel. Kind of assay: SKCa-blocking activity as inhibition of after hyperpolarization (AHP) in cultured rat sympathetic neurons; Insufficient activity at maximal dose used. Type of assay: functional, cell-based. The following applies: sympathetic neuron. In a few lines:
as §2

Assay [6] is described as follows: Equieffective molar ratio of compound to inhibit hyperpolarization in cultured rat sympathetic neurons; Insufficient activity up to this concentration to determine. Type of assay: functional, Sympathetic neuron. In a few lines:
as §1

With `c1ccc2c(NCCCCCCCCCCNc3ccnc4ccccc34)ccnc2c1`, the Ratio in assay [1] was 3.5.
On to `C[n+]1ccc(SCCCCCCCCCCSc2cc[n+](C)c3ccccc23)c2ccccc21`, for which the Ratio in assay [1] worked out at 6.2. Also, the IC50 in assay [2] is 3700 nM.
For `Cc1cc(NCCCCCCCCCCNc2cc(C)[n+](CCC(c3ccccc3)c3ccccc3)c3ccccc23)c2ccccc2[n+]1CCC(c1ccccc1)c1ccccc1`, in that order: 6.2 and 4300 nM.
The like results for `Cc1cc(NCCCCCCCCCCNc2cc(C)[n+](Cc3ccccc3)c3ccccc23)c2ccccc2[n+]1Cc1ccccc1` were, in that order, 0.6 and 400 nM.
Consider `c1ccc2c(CCCCCCCCCCCCc3ccnc4ccccc34)ccnc2c1`, for which, in assay [3], the IC50 is over 10000 nM. Also, the Ratio in assay [4] was over 10.
In the case of `c1ccc2c(SCCCCCCCCCCSc3ccnc4ccccc34)ccnc2c1`, the IC50 in assay [5] was over 10000 nM. For the same molecule, the Ratio in assay [6] is on record as over 10.
In the case of `Cc1cc(NCCCCCCCCCCCCNc2cc(C)[n+](Cc3ccccc3)c3ccccc23)c2ccccc2n1`, the Ratio in assay [1] is listed as 8. The IC50 in assay [2] was found to be 4400 nM.
For `c1ccc(C[n+]2ccc(NCCCCCCCCCCNc3cc[n+](Cc4ccccc4)c4ccccc34)c3ccccc32)cc1`, in that order: 1 and 700 nM.
With `C[n+]1ccc(NCCCCCCCCCCNc2cc[n+](C)c3cc(Cl)ccc23)c2ccc(Cl)cc21`, the Ratio in assay [1] turned out to be 1.5. Further, the IC50 in assay [2] is 1300 nM.
`Cc1cc(N)c2ccccc2[n+]1CCCCCCCCCC[n+]1c(C)cc(N)c2ccccc21.[Cl-].[Cl-]` [DEQUALINIUM CHLORIDE]: the IC50 in assay [2] was 1000 nM.
With `C[n+]1ccc(CCCCCCCCCCc2cc[n+](C)c3ccccc23)c2ccccc21`, in assay [1], the Ratio is 26. Also, in assay [2], the IC50 amounted to 40000 nM.
For the molecule `COc1cc(C[n+]2c(C)cc(NCCCCCCCCCCNc3cc(C)nc4ccccc34)c3ccccc32)cc(OC)c1`, in assay [1], the Ratio is reported as 1.2. The IC50 in assay [2] was 750 nM.
The like results for `C[n+]1ccc(NCCCCCCCCCCNc2cc[n+](C)c3ccccc23)c2ccccc21` were, in that order, 1.9 and 2100 nM.
For `Cc1cc(NCCCCCCCCCCCCNc2cc(C)nc3ccccc23)c2ccccc2n1`, in that order: 7.1 and 3800 nM.
With `C[n+]1ccc(CCCCCCCCCCCCc2cc[n+](C)c3ccccc23)c2ccccc21`, the Ratio in assay [1] was found to be 5.9. The IC50 in assay [2] amounted to 3900 nM.
For `C[n+]1ccc(OCCCCCCCCCCOc2cc[n+](C)c3ccccc23)c2ccccc21`, in that order: 7.2 and 6800 nM.
The like results for `Cc1cc(NCCCCCCCCCCCCNc2cc(C)[n+](Cc3ccccc3)c3ccccc23)c2ccccc2[n+]1Cc1ccccc1` were, in that order, 4 and 2400 nM.
The like results for `C[n+]1ccc(NCCCCCCCCNc2cc[n+](C)c3ccccc23)c2ccccc21` were, in that order, 3.1 and 2700 nM.
As for `COc1cc(C[n+]2c(C)cc(NCCCCCCCCCCNc3cc(C)[n+](Cc4cc(OC)cc(OC)c4)c4ccccc34)c3ccccc32)cc(OC)c1`, the Ratio in assay [1] is on record as 2.1. For the same molecule, the IC50 in assay [2] is 1700 nM.
The like results for `Cc1cc(NCCCCCCCCCCNc2cc(C)[n+](Cc3ccccc3)c3ccccc23)c2ccccc2n1` were, in that order, 2.4 and 1300 nM.
The like results for `Cc1cc(NCCCCCCCCCCNc2cc(C)nc3ccccc23)c2ccccc2n1` [QUINDECAMINE] were, in that order, 3.6 and 2500 nM.
The like results for `c1ccc2c(OCCCCCCCCCCOc3ccnc4ccccc34)ccnc2c1` were, in that order, 16 and 18000 nM.
